# Screens deposited in PubChem by several laboratories.
# Dynein transport: inhibitors of GR-EGFP nuclear translocation, primary screen, dynein cargo transport inhibitor project, imaging, high-content, 3617.4 mouse cells; test concentration mostly 20 µM; stimulated with dexamethasone, 1 µM; active compounds read low; z-score, hits read low; actives 0.47% (n = 220,000);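 active means plate z-score of nuclear minus cytoplasmic receptor signal below a set negative limit, without overly bright fluorescence or cell loss, cut at about -3.5 in these data, passing the limit was not always enough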;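 further: z-score of nuclear minus cytoplasmic ring GR-EGFP intensity difference per well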
#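 Also added: dexamethasone, 1.0 µM final. Medium: tet-free, stripped-serum medium. Detection: fixed, Hoechst-stained cells imaged at 10x for EGFP. Read-out: nuclear-to-cytoplasmic GR-EGFP distribution per well. Times: induction 48 h, compound 1 h, agonist 30 min.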
# CHOP inh: inhibitors of CHOP promoter induction, primary screen, cell-based, unfolded protein response, luciferase reporter | CHO-K1 CHOP-promoter luciferase, tunicamycin-induced, 15-18 h | AID 2732, 2010 | actives 3.8% (n = 220,000) | inhibition, % at 10 µM;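 active means compounds that reduced the stress-induced luciferase reporter signal by more than about 70% of percent inhibition, limit read from the data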;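 further: 0% = tunicamycin plus vehicle and 100% = wells without tunicamycin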
# XBP1 UPR activ: activators of adaptive XBP1 UPR arm, primary screen, cell-based, CHO-XBP1 luciferase reporter, luminescence, uHTS; activation, % at 20 µM; AID 463104, 2010; IRE1-XBP1 UPR activation; percent of tunicamycin response, DMSO as zero; actives 0.33% (n = 330,000);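 active means versus positive control, 20 µM dose yields 30% or more activation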;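 further: 100% = tunicamycin at 10 µg/mL and 0% = DMSO only wells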
#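 Assay system: IRE1-XBP1 luciferase reporter CHO line. Input: 1000 cells/well. Buffer or medium: F12 with 10% serum. Doses: 20 µM, 1% DMSO. Times: overnight seeding at 37 °C, 6 h compound treatment at 37 °C. Technique: Steady-Glo luciferase glow luminescence, 10 min after reagent addition.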
# CHOP UPR activ: activators of apoptotic CHOP UPR arm, primary screen, cell-based, CHO-CHOP luciferase reporter, luminescence, uHTS; UPR activation; percent of tunicamycin response over DMSO baseline; activation, % at 10 µM; actives 0.34% (n = 330,000); AID 449763, 2010;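 active means at 10 µM dose, activation of 40% or more, normalized to positive control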;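 further: 100% = tunicamycin at 10 µg/mL and 0% = DMSO alone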
#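 System: CHO-CHOP luciferase reporter cell line; amount: 500 cells/well; buffer or medium: F12 medium containing 10% fetal bovine serum; incubation: 6 h compound exposure at 37 °C after overnight seeding; measured by: luciferase luminescence after 10 min with Steady-Glo reagent; evaluation: % reporter activation, DMSO baseline versus tunicamycin full activation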
# pCIP destab: p/CIP-EGFP fusion destabilizers, primary screen, fluorescence, F442A cells | Q05BA5 | 16 h | decrease of EGFP signal, % at 10 µM | actives 0.01% (n = 290,000) | AID 1984, 2009;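 active means EGFP signal decrease of at least 30% at 10 µM or well 3 SD below plate mean, unless failing retest; inactive means the rest, including hits failing retest or dose response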
# B2AR ag: beta2AR agonists driving receptor internalization, primary screen, cell-based, FAP fluorogen, flow cytometry. response, % (concentration not given with the values). Am2.2-beta2AR cells. Beta-2 adrenergic receptor (Homo sapiens), P07550. actives 0.43% (n = 340,000);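 active means response above a set limit, near 3 SD of response in nonfluorescent compounds, cut at about 42% in these data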
# Target sequence (P07550 whole entry, looked up): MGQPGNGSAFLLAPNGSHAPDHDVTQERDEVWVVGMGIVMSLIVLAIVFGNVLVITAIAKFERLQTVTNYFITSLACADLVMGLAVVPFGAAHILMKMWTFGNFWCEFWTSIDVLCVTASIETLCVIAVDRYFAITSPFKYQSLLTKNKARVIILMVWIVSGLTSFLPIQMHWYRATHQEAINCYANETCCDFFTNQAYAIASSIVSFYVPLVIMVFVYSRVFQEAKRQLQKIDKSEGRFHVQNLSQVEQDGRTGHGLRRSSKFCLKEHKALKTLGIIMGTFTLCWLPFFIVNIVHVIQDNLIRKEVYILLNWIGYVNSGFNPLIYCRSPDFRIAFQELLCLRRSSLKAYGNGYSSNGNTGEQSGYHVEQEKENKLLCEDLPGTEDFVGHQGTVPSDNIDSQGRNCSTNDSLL
# Dynein inh conf: dynein cargo transport inhibitors, GR-EGFP translocation, confirmation, imaging, high-content imaging, GR-EGFP cells; shares compounds with Dynein transport; 3617.4 GR-EGFP nuclear translocation imaging, dexamethasone-induced; calls only at 20 µM; actives 69% (n = 1,000); AID 463116, 2010;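 active means inhibition of receptor movement into the nucleus at or above a set limit in both runs, with normal cell brightness and cell count; inconclusive means limit reached in only one run, brightness and count normal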;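 further: dexamethasone at 1 µM final in well for 30 min; nuclear minus cytoplasmic GR-EGFP mean intensity difference in channel 2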
# An asterisk follows results filed as active; i = inactive; ? = inconclusive; . = no result given; + = active, no number. Only a selection was taken, and hits are over-represented in it overall.
SMILES,Dynein transport,CHOP inh,XBP1 UPR activ,CHOP UPR activ,pCIP destab,B2AR ag,Dynein inh conf
COc1ccc(N(C(=O)CCl)C(C(=O)NCCc2ccccc2)c2cccs2)cc1Cl (stereo unspecified),-4.8*,110*,.,.,8,40,+
N=c1n(CCO)c2ccccc2n1Cc1ccc(Cl)cc1,0.9,5,-2,-5,-18,2,.
COc1ccccc1NS(=O)(=O)c1cccc(C(=O)NCC2(N3CCCCC3)CCCCC2)c1,.,.,.,.,.,12,.
COC(=O)C1=C(C)N(Cc2ccco2)C(=O)/C1=C\c1ccc(N(C)C)cc1,1.3,-12,0,4,-4,-2,.
Cc1ccc(OCC(=O)c2ccc(Cl)s2)c([N+](=O)[O-])n1,-3.9*,-50,0,7,-18,11,+
CCOC(=O)c1cnc2c(F)ccc(F)c2c1Sc1ccccc1,-4*,35,5,6,1,-5,+
COCc1cc(S(=O)c2ccc(Cl)cc2)nc(C)n1 (stereo unspecified),-4.5*,1,.,.,4,-5,+
CC1=NOC(=O)/C1=C\c1ccc(-c2ccccc2Br)o1,-3.7*,-17,.,.,-5,36,+
CCCOc1ccccc1N1C(=O)CC(N(O)c2ccccc2)C1=O (stereo unspecified),-0.27,7,4,3,-2,7,.
Cc1ccc(/C=C2/C(=O)ON=C2c2ccccc2)o1,-6*,-36,20,6,-9,39,+
CC1(C)Cc2c(C#N)c(NC3CCCCC3)nc(-c3ccco3)c2CO1,-4.3*,-31,0,1,8,13,i
CC(C)N1C/C(=C/c2cccnc2)C(=O)/C(=C/c2cccnc2)C1,-4.2*,100*,.,.,-11,17,+
C#C[C@]1(O)CC[C@H]2[C@@H]3CCC4=Cc5oncc5CC4(C)[C@H]3CCC21C (stereo partly specified),.,16,.,.,.,.,.
COc1ccc(NC(=O)CNC(=O)C2CCCCC2)cc1OC,.,.,0,0,.,0,.
COc1ccc(N=CC2=C(Nc3ccc(OC)cc3)c3c(C)nn(-c4ccccn4)c3CC2)cc1,-4.3,.,6,59*,.,.,i
Cc1ccc(NC(=O)c2sc(Cl)nc2C)c(C)c1,-0.36,23,1,2,-1,7,.
Cc1cc(-c2nnc(-c3ccccc3)c(-c3ccccc3)n2)c(C)o1,-3.7*,-12,1,3,-7,2,i
Cc1ccc(-c2csc(NC(=O)c3ccccc3F)c2C(=O)O)cc1,.,.,4,2,-4,7,.
CCOC(=O)C/C(C)=N/NC(=O)CNc1cccc(Cl)c1C,-0.75,18,-1,2,6,9,.
CN1C(=S)N(c2cccnc2)C(=O)/C1=C\c1ccc(C(C)(C)C)cc1,-3.7*,43,4,7,-2,22,?
CC1=NNC(=O)/C1=C\c1cn(-c2ccccc2)nc1-c1ccccc1,-3.9*,108*,.,.,4,82*,i
O=[N+]([O-])c1c(NCc2ccco2)ccc2nonc12,1.4,-2,-3,1,4,-1,.
COc1cc(OC)cc(-c2sc3ccc(OC)cc3c2C#CC2(N)CCCCC2)c1,.,.,28,3,.,19,.
N[C@@H](CCCC(=O)O)C(=O)O,.,-3,.,.,.,.,.
COc1ccc(NC2c3ccccc3C(=O)N2Cc2ccco2)cc1OC (stereo unspecified),0.076,0,-1,0,-10,4,.
SMILES,Dynein transport,CHOP inh,XBP1 UPR activ,CHOP UPR activ,pCIP destab,B2AR ag,Dynein inh conf
COc1ccc(NC(=O)CC2Sc3ncnn3C2=O)cc1 (stereo unspecified),-4*,-1,-3,0,-3,3,i
CCN=c1scc(-c2ccc3c(c2)NC(=O)CO3)n1N=C1CCCC1,0.97,.,-1,-2,-6,16,.
N#Cc1c(/N=C/c2ccco2)sc2c1CCC2,1.1,32,8,5,-3,-13,.
O=C(Nc1cccc([N+](=O)[O-])c1)c1ccc2ccccc2c1O,-0.19,58,-1,6,-14,19,.
N#CC(C#N)=C1C=C2C=C(N3CCOCC3)CCC2CC1 (stereo unspecified),-7*,-19,.,.,-971,.,+
Cc1ccc(C(=O)NCC(=O)NCC(c2ccco2)N2CCCCC2)cc1C (stereo unspecified),.,.,-1,2,.,-8,.
CCN(CC)c1ccc(NC(=O)c2cccnc2)c(C)c1,0.25,-6,7,1,-2,1,.
N#CC(=C(\N)Sc1ccccc1N)/C(C#N)=C(/N)Sc1ccccc1N,.,-11,.,.,.,.,.
CCn1c(C)nc2cc(NC(=O)Nc3cccc(C(C)=O)c3)ccc21,.,.,-4,1,-6,-3,.
COc1cccc(N(C(=O)CCl)C(C(=O)NCCc2ccccc2)c2cccs2)c1 (stereo unspecified),-5.5*,-3,.,.,1,12,+
COC(=O)c1ccc(C(=O)Nc2cc(Cl)ccc2Cl)cc1NC(=O)c1ccc(N(C)C)cc1,0.46,-20,3,3,1,3,.
CC(=O)N1c2ccccc2C(CBr)=CC1(C)C,-5.2*,-28,-2,1,-14,0,i
COc1ccccc1/C=C/C(=O)/C=C/c1ccccc1O,-4.2*,101*,.,.,-9,23,+
CCOC(=O)c1c(C)c(C(=O)NCC2CCCO2)c(C)n1C (stereo unspecified),-0.16,24,-2,-2,5,1,.
